Results from the M2OR odorant receptor database.

target: T1, OR5K1 (Homo sapiens) (UniProt Q8NHB7); conditions: stereoisomer not certain
T1 sequence (whole entry): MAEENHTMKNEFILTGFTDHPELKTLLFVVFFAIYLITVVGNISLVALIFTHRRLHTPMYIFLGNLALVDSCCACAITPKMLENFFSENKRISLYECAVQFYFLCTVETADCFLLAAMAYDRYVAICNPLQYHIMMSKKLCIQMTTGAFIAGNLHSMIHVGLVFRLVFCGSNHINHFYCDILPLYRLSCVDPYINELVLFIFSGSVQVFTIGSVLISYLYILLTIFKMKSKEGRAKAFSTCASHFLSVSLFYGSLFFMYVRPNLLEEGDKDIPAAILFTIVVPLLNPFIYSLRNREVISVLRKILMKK
Summary of the method: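 Values were gathered from published papers (main text and supplementary material), with extra details requested from the original authors when needed, and checked for typos and inconsistencies. Each receptor–molecule pair is called responsive (active) if the original authors judged the measured signal statistically different from baseline, and non-responsive (inactive) otherwise. Assay methods varied by source, often transient mammalian cell-line luciferase assays. Recorded details include cell line, G-protein, co-transfected protein and tags.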

SMILES	odorant receptor agonist call
CSSC	inactive
C=CCOC(=O)Cc1ccccc1	inactive
NCC(=O)c1ccccc1	inactive
C=CCc1ccc(OC)cc1	inactive
SCc1ccco1	inactive
Cc1ccc(O)c(C)c1	inactive
Cc1ccccc1O	inactive
COc1ccc(C=O)cc1	inactive
O=Cc1ccc2c(c1)OCO2	inactive
C=CCSSCC=C	inactive
CCOC(=O)Cc1ccccc1	inactive
